In brackets after ≈: the same amount, converted by molar mass. Bridge positions count the residues as written; N and C are the ends. Square brackets hold non-standard residues; d marks the D form. Peptide text beside a SMILES is read from it. * marks the point of attachment. Octanoyl = CCCCCCCC(=O)*; Dab = NCC[C@H](N)C(=O)O; Abu = CC[C@H](N)C(=O)O
Experiments:
[1] = test system: Klebsiella pneumoniae; assay: Antibacterial activity against Klebsiella pneumoniae ATCC 13883 by Etest method in presence of NAB7061; type: functional
Procedure, shortened: (§1)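 MICs of the antibiotic taken from E-strips on Mueller-Hinton agar, run both with and without peptide. […] Inoculum was prepared per the strip manufacturer, matching CLSI M2-A9.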

[2] = test system: Enterobacter cloacae; assay: Antibacterial activity against Enterobacter cloacae ATCC 23355 […] by Etest method in presence of 1 ug/ml NAB7061; type: functional
[3] = test system: Enterobacter cloacae; assay: Antibacterial activity against Enterobacter cloacae ATCC 23355 […] by Etest method in presence of 4 ug/ml NAB7064; type: functional
[4] = test system: Acinetobacter baumannii; assay: (§2) Antibacterial activity against Acinetobacter baumannii F264 by Etest method in presence of […] NAB739; type: functional
[5] = test system: Klebsiella pneumoniae; assay: Antibacterial activity against Klebsiella pneumoniae by Etest method in presence of 4 ug/ml NAB7064; type: functional
[6] = test system: Escherichia coli; assay: Antibacterial activity against Escherichia coli IH3080 by Etest method; type: functional
Procedure, shortened: (§3)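 E-strip MIC on Mueller-Hinton agar without added peptide; inoculum per manufacturer, matching CLSI M2-A9.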

[7] = test system: Pseudomonas aeruginosa; assay: Antibacterial activity against Pseudomonas aeruginosa ATCC 27853by Etest method in presence of 1 ug/ml NAB739; type: functional; procedure, shortened: as §1
[8] = test system: Klebsiella oxytoca; assay: Antibacterial activity against Klebsiella oxytoca CCUG51683 by Etest method in presence of 4 ug/ml NAB7066; type: functional
[9] = test system: Acinetobacter baumannii; assay: Antibacterial activity against Acinetobacter baumannii ATCC 19606 by Etest method; type: functional
[10] = test system: Enterobacter cloacae; assay: Antibacterial activity against Enterobacter cloacae ATCC 23355 […] by Etest method in presence of 2 ug/ml NAB7062; type: functional
[11] = test system: Klebsiella pneumoniae; assay: Antibacterial activity against Klebsiella pneumoniae CCUG45421 by Etest method in presence of 4 ug/ml NAB7063; type: functional
[12] = test system: Pseudomonas aeruginosa; assay: Antibacterial activity against Pseudomonas aeruginosa ATCC 27853 by Etest method in presence of 4 ug/ml NAB7075; type: functional
[13] = test system: Acinetobacter baumannii; assay: (§4) Antibacterial activity against Acinetobacter baumannii ATCC 19606 by Etest method in presence of […] NAB739; type: functional
[14] = test system: Escherichia coli; assay: Antibacterial activity against Escherichia coli ATCC […] by Etest method in presence of 1 ug/ml NAB7061; type: functional
[15] = test system: Escherichia coli; assay: Antibacterial activity against Escherichia coli IH3080 by Etest method in presence of NAB7061; type: functional
[16] = test system: Enterobacter cloacae; assay: Antibacterial activity against Enterobacter cloacae CCUG52947 by Etest method in presence of 4 ug/ml NAB7067; type: functional
[17] = test system: Escherichia coli; assay: Antibacterial activity against Escherichia coli ATCC 25992 by Etest method; type: functional; procedure, shortened: as §3
[18] = test system: Pseudomonas aeruginosa; assay: (§5) Antibacterial activity against Pseudomonas aeruginosa ATCC 27853by Etest method in presence of […] NAB739; type: functional
[19] = test system: Serratia marcescens; assay: Antibacterial activity against Serratia marcescens ATCC 8100 by Etest method in presence of 4 ug/ml NAB7072; type: functional
[20] = test system: Klebsiella pneumoniae; assay: Antibacterial activity against Klebsiella pneumoniae ATCC 13883 by Etest method; type: functional; procedure, shortened: as §1
[21] = test system: Klebsiella pneumoniae; assay: Antibacterial activity against Klebsiella pneumoniae ATCC 13883 by Etest method in presence of 2 ug/ml NAB7061; type: functional; procedure, shortened: as §1
[22] = test system: Escherichia coli; assay: Antibacterial activity against Escherichia coli by Etest method in presence of 4 ug/ml NAB7061; type: functional
[23] = test system: Escherichia coli; assay: Antibacterial activity against Escherichia coli ATCC […] by Etest method in presence of 2 ug/ml NAB7062; type: functional
[24] = test system: Pseudomonas aeruginosa; assay: Antibacterial activity against Pseudomonas aeruginosa ATCC 27853by Etest method in presence of 2 ug/ml NAB739; type: functional
[25] = test system: Acinetobacter baumannii; assay: Antibacterial activity against Acinetobacter baumannii F264 by Etest method; type: functional; procedure, shortened: as §3
[26] = test system: Escherichia coli; assay: Antibacterial activity against Escherichia coli IH3080 by Etest method in presence of 1 ug/ml NAB7061; type: functional
[27] = test system: Escherichia coli; assay: Antibacterial activity against Escherichia coli NCTC13353 by Etest method in presence of 4 ug/ml NAB7062; type: functional
[28] = test system: Enterobacter cloacae; assay: Antibacterial activity against Enterobacter cloacae ATCC 23355 […] by Etest method in presence of NAB7061; type: functional
[29] = test system: Escherichia coli; assay: Antibacterial activity against Escherichia coli ATCC […] by Etest method in presence of 4 ug/ml NAB7064; type: functional
[30] = test system: Escherichia coli; assay: Antibacterial activity against Escherichia coli IH3080 by Etest method in presence of 4 ug/ml NAB7064; type: functional
[31] = test system: Klebsiella pneumoniae; assay: Antibacterial activity against Klebsiella pneumoniae ATCC 13883 by Etest method in presence of 4 ug/ml NAB7061; type: functional; procedure, shortened: as §1
[32] = test system: Citrobacter freundii; assay: Antibacterial activity against Citrobacter freundii ATCC 8090 by Etest method in presence of 4 ug/ml NAB7069; type: functional
[33] = test system: Acinetobacter baumannii; assay: Antibacterial activity against Acinetobacter baumannii ATCC 19606 by Etest method in presence of 1 ug/ml NAB739; type: functional
[34] = test system: Enterobacter cloacae; assay: Antibacterial activity against Enterobacter cloacae ATCC 23355 by Etest method; type: functional; procedure, shortened: as §3
[35] = test system: Acinetobacter baumannii; assay: as §2; type: functional; remark: listed apart in the source
[36] = test system: Acinetobacter baumannii; assay: Antibacterial activity against Acinetobacter baumannii F264 by Etest method in presence of 0.5 ug/ml NAB739; type: functional
[37] = test system: Klebsiella oxytoca; assay: Antibacterial activity against Klebsiella oxytoca ATCC 13182 by Etest method in presence of 4 ug/ml NAB7065; type: functional
[38] = test system: Pseudomonas aeruginosa; assay: as §5; type: functional; remark: listed apart in the source
[39] = test system: Acinetobacter baumannii; assay: Antibacterial activity against Acinetobacter baumannii by Etest method in presence of 4 ug/ml NAB7071; type: functional
[40] = test system: Enterobacter cloacae; assay: Antibacterial activity against Enterobacter cloacae by Etest method in presence of 4 ug/ml NAB7068; type: functional
[41] = test system: Proteus vulgaris; assay: Antibacterial activity against Proteus vulgaris ATCC 13315 by Etest method in presence of 4 ug/ml NAB7074; type: functional
[42] = test system: Proteus mirabilis; assay: Antibacterial activity against Proteus mirabilis ATCC 29906 by Etest method in presence of 4 ug/ml NAB7073; type: functional
[43] = test system: Escherichia coli; assay: Antibacterial activity against Escherichia coli IH3080 by Etest method in presence of 2 ug/ml NAB7062; type: functional
[44] = test system: Pseudomonas aeruginosa; assay: Antibacterial activity against Pseudomonas aeruginosa ATCC 27853by Etest method; type: functional; procedure, shortened: as §1
[45] = test system: Pseudomonas aeruginosa; assay: Antibacterial activity against Pseudomonas aeruginosa ATCC 27853by Etest method in presence of 0.5 ug/ml NAB739; type: functional; procedure, shortened: as §1
[46] = test system: Acinetobacter baumannii; assay: Antibacterial activity against Acinetobacter baumannii ATCC 19606 by Etest method in presence of 0.5 ug/ml NAB739; type: functional
[47] = test system: Acinetobacter baumannii; assay: Antibacterial activity against Acinetobacter baumannii ATCC 19606 by Etest method in presence of 4 ug/ml NAB7070; type: functional
[48] = test system: Acinetobacter baumannii; assay: Antibacterial activity against Acinetobacter baumannii F264 by Etest method in presence of 1 ug/ml NAB739; type: functional
[49] = test system: Acinetobacter baumannii; assay: as §4; type: functional; remark: listed apart in the source
[50] = test system: Klebsiella pneumoniae; assay: Antibacterial activity against Klebsiella pneumoniae ATCC 13883 by Etest method in presence of 1 ug/ml NAB7061; type: functional; procedure, shortened: as §1
[51] = test system: V79; assay: Cytotoxicity against chinese hamster V79 cells at […] to 128 ug/ml after 24 hrs; type: cell-based, Cricetulus griseus; conditions: v79, 24 h
[52] = Inhibition of [3H]gentamicin binding to brush border membrane of renal cortex
Procedure, shortened: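 Brush border membrane vesicles prepared from male albino rat renal cortex by Mg2+-EGTA precipitation. Incubated with 20 μM [3H]gentamicin in 10 mM HEPES pH 7.5 with 300 mM mannitol, with or without compound, 60 min at 4°C. Then filtered, washed, and bound radioactivity counted by scintillation. IC50 fitted with the Hill equation.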

In the case of `CC[C@H]1OC(=O)[C@H](C)[C@@H](O[C@H]2C[C@@](C)(OC)[C@@H](O)[C@H](C)O2)[C@H](C)[C@@H](O[C@@H]2O[C@H](C)C[C@H](N(C)C)[C@H]2O)[C@](C)(OC)C[C@@H](C)C(=O)[C@H](C)[C@@H](O)[C@]1(C)O` [CLARITHROMYCIN], the MIC [1] is reported as no more than 0.141 µg/mL, the MIC [2] is reported as 32 µg/mL and the MIC [3] is reported as 0.25 µg/mL. The MIC [4] was 2 µg/mL, the MIC [5] was 0.25 µg/mL and the MIC [6] was 12 µg/mL (≈ 16 µM). It also gave an MIC [7] of 12 µg/mL, an MIC [8] of 0.19 µg/mL and an MIC [9] of 8 µg/mL (≈ 10.7 µM). For the same compound, the MIC [10] was 1.5 µg/mL, the MIC [11] was 24 µg/mL and the MIC [12] was 32 µg/mL. For the same compound, the MIC [13] was 1.5 µg/mL, the MIC [14] was 0.5 µg/mL and the MIC [15] was 0.105 µg/mL. For the same compound, the MIC [16] was 0.38 µg/mL, the MIC [17] was 16 µg/mL (≈ 21.4 µM) and the MIC [18] was 32 µg/mL. For the same compound, the MIC [19] was 96 µg/mL, the MIC [20] was 12 µg/mL (≈ 16 µM) and the MIC [21] was 1 µg/mL. The MIC [22] was 0.032 µg/mL, the MIC [23] was 0.19 µg/mL and the MIC [24] was 3 µg/mL. It also gave an MIC [25] of 6 µg/mL (≈ 8.02 µM), an MIC [26] of 0.5 µg/mL and an MIC [27] of 1 µg/mL. It also gave an MIC [28] of 0.273 µg/mL, an MIC [29] of 0.094 µg/mL and an MIC [30] of 0.047 µg/mL. The MIC [31] was 0.19 µg/mL, the MIC [32] was 0.125 µg/mL and the MIC [33] was 0.094 µg/mL. The MIC [34] was 64 µg/mL (≈ 85.6 µM), the MIC [35] was 1.5 µg/mL and the MIC [36] was 0.5 µg/mL. It also gave an MIC [37] of 0.25 µg/mL, an MIC [38] of 32 µg/mL and an MIC [39] of 0.25 µg/mL. The MIC [40] was 0.047 µg/mL, the MIC [41] was 24 µg/mL and the MIC [42] was 24 µg/mL. The MIC [43] was 0.25 µg/mL, the MIC [44] was 48 µg/mL (≈ 64.2 µM) and the MIC [45] was 16 µg/mL. For the same compound, the MIC [46] was 0.5 µg/mL, the MIC [47] was 0.5 µg/mL and the MIC [48] was 0.125 µg/mL. The MIC [49] was 1 µg/mL and the MIC [50] was 2 µg/mL.

For `CCCCCCCC(=O)N[C@H](C(=O)N[C@H](CO)C(=O)N[C@H]1CCNC(=O)[C@H]([C@@H](C)O)NC(=O)[C@H](CCN)NC(=O)[C@H](CCN)NC(=O)[C@H](CC(C)C)NC(=O)[C@@H](Cc2ccccc2)NC(=O)[C@H](CCN)NC1=O)[C@@H](C)O`, the Activity [51] was “Non-toxic” and the IC50 [52] was 264 µM.

In the case of `CCCCCCCC(=O)N[C@H](C(=O)N[C@@H](CC)C(=O)N[C@H]1CCNC(=O)[C@H]([C@@H](C)O)NC(=O)[C@H](CCN)NC(=O)[C@H](CCN)NC(=O)[C@H](CC(C)C)NC(=O)[C@@H](Cc2ccccc2)NC(=O)[C@H](CCN)NC1=O)[C@@H](C)O` (Octanoyl-T[Abu][Dab][Dab][dF]L[Dab][Dab]T; lactam 3-C), the Activity [51] is reported as “Non-toxic” and the IC50 [52] is reported as 187 µM.
